We go through six molecules from paper PMC2753403 (Journal of the American Chemical Society, 2009).

Several values for one entry are separate records, joined by “and”; a condition that tells them apart may be missing. Equal entries are not always repeated. Where two headings read alike, the source gives them in different places.

Series [1] concerns human tumor cell lines: MCF-7, NCI-H460 and SF-268. Description: FOH/GGOH rescue of cell growth inhibition. Format: cell-based. The conditions noted are these: for rescue from growth inhibition by GGOH: 20 μM GGOH added; for rescue from growth inhibition by FOH: 20 μM FOH added. In outline: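 Cells were grown in RPMI-1640 with 10% FBS and 2 mM L-glutamine at 37°C, 5% CO2. They were seeded at 5,000 cells/well with test compound added, and each well also received FOH or GGOH from ethanol stocks at a fixed 20 μM. After 4 days, growth was read by MTT.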

Series [2] deals with mouse fetal metatarsal. Description: Mouse fetal metatarsal 45Ca2+ release inhibition assay. The conditions noted are these: read-out: IC50, 45Ca2+ release inhibition.
Series [3] deals with T1, Human FPPS (Homo sapiens, UniProt P14324).
T1 sequence (P14324 1-419): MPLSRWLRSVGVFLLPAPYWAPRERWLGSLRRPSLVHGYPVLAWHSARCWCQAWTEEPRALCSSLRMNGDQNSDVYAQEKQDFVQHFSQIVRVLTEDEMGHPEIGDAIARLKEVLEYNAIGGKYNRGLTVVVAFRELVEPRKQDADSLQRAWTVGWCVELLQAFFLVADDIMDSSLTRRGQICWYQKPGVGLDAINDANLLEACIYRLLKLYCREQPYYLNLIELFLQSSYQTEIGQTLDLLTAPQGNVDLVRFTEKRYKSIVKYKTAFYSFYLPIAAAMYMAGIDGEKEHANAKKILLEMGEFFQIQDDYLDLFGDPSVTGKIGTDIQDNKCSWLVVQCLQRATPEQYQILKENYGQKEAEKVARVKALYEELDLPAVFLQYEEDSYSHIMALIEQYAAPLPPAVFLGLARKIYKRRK
As to the kind of experiment: Human FPPS inhibition. Format: biochemical. In a few lines:
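Recombinant human FPPS condensed geranyl diphosphate with isopentenyl diphosphate, followed by a continuous spectrophotometric phosphate-release assay. Buffer was 50 mM Tris-HCl, 1 mM MgCl2, pH 7.4. Enzyme and test compound were preincubated 30 min at 20°C. IC50 came from a dose-response curve fit.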

Series [4] concerns human tumor cell lines: MCF-7, NCI-H460 and SF-268. As to the kind of experiment: Tumor cell growth inhibition. Format: cell-based. In a few lines:
(§1)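 Cells were grown in RPMI-1640 with 10% FBS and 2 mM L-glutamine at 37°C, 5% CO2, 100% humidity, and seeded at 5,000 cells/well. Test compound came from 0.01 M water stocks as a half-log serial dilution series (0.316 mM to 0.1 pM) prepared before addition. Plates ran 4 days, then MTT dose-response.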

For series [5], the system named is SK-ES-1 sarcoma cells. Description: SK-ES-1 sarcoma mouse xenograft. The class given is in vivo. The conditions noted are these: athymic nude mice, 5 μg daily intraperitoneal, 30 days. In outline:
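Four 6-week-old athymic nude mice each received 1.5×10^7 human SK-ES-1 cells subcutaneously in the right flank. Treatment was daily intraperitoneal test compound (5 μg) for 30 days, or physiological saline. Tumor diameters and body weight were measured weekly, and volume = (smallest diameter)2 × (largest diameter)/2. Statistics used one-way ANOVA with Fisher's PLSD, with p < 0.05 taken as significant.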

In series [6] the test system is MCF-7. As to the kind of experiment: MCF-7 cell growth inhibition. Format: cell-based. The conditions noted are these: Homo sapiens, MCF7, 96 h, read-out: IC50, tumor cell growth inhibition. In outline: as §1
Series [7] deals with breast cancer patients. The conditions noted are these: Phase III, 1803 breast cancer patients, zoledronate (+hormone) therapy; cited from earlier work.
Series [8] is described as follows: 14C-labelled olpadronate displacement bone-binding model. The conditions noted are these: fetal mouse metatarsals, Figure 8b.
The subject of series [9] is MDA-MB-231 cells. As to the kind of experiment: Matrigel invasion assay. The conditions noted are these: 24 hours treatment, up to 10 μM. Format: cell-based, human.
Where [10] appears, read: mouse fetal metatarsal, Figure 8a.

For `CC(C)=CCCC(C)=CCC(CC=C(C)CCC=C(C)C)(P(=O)(O)O)P(=O)(O)O` [1,1-digeranylmethylene bisphosphonate, reference compound], the “rescue from growth inhibition by GGOH” value in [1] is reported as “rescue by GGOH”.
What is called IC50 is the concentration needed to halve the response being measured. As to `O=P(O)(O)C(O)(Cc1cccc(-c2cccc(NS(=O)(=O)c3ccc4ccccc4c3)c2)c1)P(=O)(O)O` [BPH-675], in series [2] (setting [10]), the IC50 was about 30000 nM. Besides, the “FPPS inhibition (in words)” value in [3] was “very weak”. In series [1], the “rescue from growth inhibition by FOH” value is “FOH has no effect” and the “rescue from growth inhibition by GGOH” value is “almost fully reversed by addition of 20 μM GGOH”.
For `CCCCCCCCCCOc1ccc[n+](CC(P(=O)([O-])O)P(=O)(O)O)c1` (centres unmarked) [BPH-715], the IC50 in series [2] (setting [10]) was 2900 nM and ~2900 nM. The “IC50 in tumor cell growth inhibition, fold lower than zoledronate” value in [4] (versus zoledronate) is ~ 100 fold. For the same molecule, the “weight loss or other adverse effect” value in series [5] is recorded as “no weight loss or other adverse effect observed”. In series [1], the “rescue from growth inhibition by FOH” value is given as “no rescue by either FOH or GGOH” and the “rescue from growth inhibition by GGOH” value is recorded as “no rescue by either FOH or GGOH”.
`CCCCCCCCCCCCOc1ccc[n+](CC(P(=O)(O)O)P(=O)(O)O)c1` [BPH-716]: in [2] (setting [10]), the IC50 was about 1300 nM. The “activity in the cell assays compared with BPH-715” value in series [4] (growth inhibition and Matrigel invasion assays) is listed as “about the same activity as BPH-715”.
`NCCC(O)(P(=O)(O)O)P(=O)(O)O` [pamidronate]: the IC50 in [6] is about 140000 nM.
On to `O=P(O)(O)C(O)(Cn1ccnc1)P(=O)(O)O` [zoledronate], for which the IC50 in series [2] (Mus musculus) is about 100 nM; in [6], about 15000 nM. Further, the “reduced risk of cancer returning, or death” value in [7] was 36%. Further, the “displacement of bound 14C-labelled olpadronate” value in series [8] was “far more effective in displacing this bound bisphosphonate than are the lipophilic species”. Moreover, the “effect on MDA-MB-231 invasion” value in series [9] is “essentially no effect even at 10 μM”. Further, the “reduction in tumor cell growth (tumor volume)” value in series [5] is listed as “significant (p < 0.01) reduction in tumor cell growth versus control”. For the same molecule, the “rescue from growth inhibition by GGOH” value in series [1] is on record as “only a partial rescue by GGOH”.
